Test results: PubChem BioAssay AID1656 (Sanford-Burnham Center for Chemical Genomics, 2009)
The whole screen tested about 240,000 compounds, of which about 950 (0.4%) were called active.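 Rule for the calls: active = lipid droplet intensity inhibited by at least 50%, with more than 500 cells counted; inconclusive = wells with under 300 cells, treated as cytotoxic; inactive = the rest.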 What follows is part of a selection rich in actives, with near analogues and random picks from the rest.

test: oleate-induced lipid droplet accumulation in AML12 cells – imaging, high-throughput imaging, BODIPY stain, primary screen (AID 1656); settings: AML12 mouse hepatocytes, oleate lipid droplets, at 6.5 µM; cell count: measured here: cell count, cytotoxicity flag; inhibition: stronger effect = higher value;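 for cell count: cells counted across two imaged fields per well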
Method in brief: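 material = mouse AML12 hepatocyte cell line, fixed after treatment | also added = 100 µM oleic acid challenge | doses = compound at 6.5 µM only | schedule = overnight exposure | technique = Image-based BODIPY and DAPI two-channel analysis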

Structure (SMILES)	cell count [cells]	inhibition
COc1ccc(C(=O)Nc2ccccc2C(=O)NCc2ccco2)cc1	738	-20.2% (inactive)
O=C1Nc2ccc(Br)cc2/C1=N/N=C/C1=C(N2CCOCC2)C(=C\c2ccccc2)/CC1	750	55.6% (active)
CCOc1ccc(-n2c(SCC(=O)OC)nc3sc4c(c3c2=O)CCN(C)C4)cc1	796	4.9% (inactive)
CCSc1nsc(NC(=O)Nc2ccccc2OC)n1	808	-10.6% (inactive)
CCOc1ccc(CCNC(=O)CSc2cc(=O)n(C)c3ccc(Cl)cc23)cc1OCC	659	93.9% (active)
CCOc1ccc(CCNC(=O)C(CC)n2nc(C)n3c(cc4sccc43)c2=O)cc1OCC (stereo not given)	786	85.5% (active)
CCOC(=O)CC1(NC(=O)c2cc(COc3cncc(Cl)c3)on2)CCCCC1	665	11.8% (inactive)
CCOC(=O)[C@H]1[C@H]2COc3cc(OC)ccc3[C@@H]2N2C(=O)N(c3ccc(Br)cc3)C(=O)[C@@]12C	831	-8.9% (inactive)
Cc1ccc(NC(=O)c2cc(-c3ccccc3O)n[nH]2)cc1C	660	31.5% (inactive)
CCOCCCNc1nc(-c2ccccc2)nc2ccccc12	835	1.2% (inactive)
COc1ccc(-c2csc(NC(=O)CCCc3cccs3)n2)cc1	687	-3.2% (inactive)
CCCCN1C(=O)/C(=C2/C=CC=CN2C)SC1=S	765	-17.5% (inactive)
Cc1ccc(NC(=O)O/N=C/c2cccc([N+](=O)[O-])c2)cc1	427	-4.6% (inactive)
OC(c1nnc(-c2ccccc2)o1)c1cccs1 (stereo not given)	773	16.7% (inactive)
O=S(=O)(c1ccc(Br)cc1)c1nc(-c2ccccc2)oc1N1CCOCC1	610	-17.8% (inactive)
COc1ccc(/C=C(/CC(=O)Nc2ccc(C)cc2)c2nc3ccccc3s2)cc1	713	-0.1% (inactive)
CSCCC(NS(=O)(=O)c1ccccc1F)C(=O)N1CC=C(c2ccccc2)CC1 (stereo not given)	678	-35.6% (inactive)
COc1ccc(/C=C2\SC(=S)N(CCCC(=O)NC3CCCC3)C2=O)cc1OC	711	-15.3% (inactive)
CCC1=C(C(=O)OC)C(c2cc(OC)ccc2OC)C(C#N)=C(N)O1 (stereo not given)	697	-12.3% (inactive)
O=C(NCCCN1CCCC1=O)C(=O)NCC1OCCN1S(=O)(=O)c1ccc(Br)cc1 (stereo not given)	666	-6.7% (inactive)
Cc1cc(NC(=O)CSc2nc(C(C)C)nc3sc4c(c23)CCC(C)C4)no1 (stereo not given)	668	105% (active)
CCC1=Nc2cc(C(=O)NCCN3CCCC3)ccc2Sc2ccc(C)cc21	726	4.6% (inactive)
COc1ccc(CCNC(=O)CCc2cn(C)c3ccccc23)c(OC)c1	811	15.9% (inactive)
COc1ccc(N(Cc2cc3ccc(C)cc3[nH]c2=O)S(=O)(=O)c2ccccc2)cc1	764	-6.7% (inactive)
COc1ccc(C(=O)N2CCCCC2C(=O)Nc2ccc(-n3nc(C)cc3C)cc2)o1 (stereo not given)	694	-12.1% (inactive)
CCCC(=O)Nc1nnc(-c2ccccc2)o1	702	4.2% (inactive)
COC(=O)C1=CN(c2ccc(F)c(F)c2)C=C(C(=O)OC)C1c1ccc([N+](=O)[O-])cc1	825	-1.4% (inactive)

Structure (SMILES)	cell count [cells]	inhibition
COc1ccc(-c2nonc2NC(=O)c2oc3ccc(F)cc3c2C)cc1OC	738	39.5% (inactive)
C/C(=N\NC(=O)COc1ccc(C)cc1[N+](=O)[O-])c1ccc2c(c1)OCCO2	706	-6.5% (inactive)
COc1ccccc1CNC(=O)[C@@H]1CCCN1C(=O)[C@@H]1Cc2ccccc2CN1C(=O)OC(C)(C)C	737	-4.8% (inactive)
CC(Nc1nc(C(F)(F)F)nc2ccccc12)c1cccs1 (stereo not given)	808	-12.3% (inactive)
COCCc1nn2c(=O)cc(COC(=O)c3cc(OC)c(OC)c(OC)c3)nc2s1	701	7.1% (inactive)
O=C(CN1CCOCC1)Nc1ccccc1	743	1.4% (inactive)
COc1ccc(C(CNC(=O)COc2ccccc2OC)N2CCCCC2)cc1 (stereo not given)	697	-15% (inactive)
CN(C(=O)c1cc2c(=O)n3ccccc3nc2s1)C1CCCCC1	654	-14.1% (inactive)
CCCNC(=O)CCc1c(C)nc2c(c(C)nn2-c2ccc(C)cc2)c1C	848	10.2% (inactive)
CNC[C@H](CC1CCCCC1)NC[C@H](NCCC1CCCC1)[C@H](C)O	688	1.2% (inactive)
Cc1cccc2c1cnn2C(=O)CCC(=O)NC1CCCCC1	740	-7.9% (inactive)
COc1ccc(/C=C(\NC(=O)c2ccc(OCC(C)C)cc2)C(=O)OCc2ccco2)cc1	607	74.3% (active)
Cc1nn(C(C)C(=O)NCCC2=CCCCC2)c(=O)c2nn(-c3ccccc3)c(C)c12 (stereo not given)	685	-3.8% (inactive)
COc1ccc(/C=N/N=C2/C(=O)Nc3ccccc32)cc1O	676	9.7% (inactive)
COc1ccc(NC(=O)CN2C(=O)CSc3ccc(S(=O)(=O)N4CCC(C)CC4)cc32)cc1	698	-8.1% (inactive)
CC1CCN(CCCNC(=O)CN2C(=O)CSc3ccc(S(=O)(=O)N4CCCCC4)cc32)CC1	719	8% (inactive)
O=C1/C(=C/c2ccc(F)cc2)SC(=S)N1CCCC(=O)N1CCCCC1CCO (stereo not given)	789	-7.9% (inactive)
Cc1c(C=O)c2ccccc2n1CCOc1ccccc1	839	-1% (inactive)
Cc1cccc(N2CCN(C(=O)c3cccc(N4C(=O)C5C6C=CC(C6)C5C4=O)c3)CC2)c1C (stereo not given)	793	-0.4% (inactive)
CC1CCN(C(=S)NC(=O)c2ccccc2Br)CC1	661	-5.4% (inactive)
COc1cc(/C=C/C(=O)N2CCc3ccccc3C2)cc(OC)c1OC	825	0% (inactive)
COC(=O)c1ccc(COc2ccc(/C=C/C(=O)c3ccc(OC)c(CSCC(=O)O)c3)cc2OC)cc1	891	-2% (inactive)
CC(=O)N1CCN(c2ccccc2NC(=S)NC(=O)c2cc3ccccc3o2)CC1	682	29.4% (inactive)
Cc1cccc(NC(=O)c2ccc(S(=O)(=O)N(C)CC3CCCO3)cc2)c1C (stereo not given)	678	-9.6% (inactive)
CCC(CC)NC(=O)/C=C/c1cccc([N+](=O)[O-])c1	628	-7.2% (inactive)
CC1CCCN(CCCNC(=O)CN2C(=O)COc3ccc(S(=O)(=O)N4CCOCC4)cc32)C1 (stereo not given)	780	-12.4% (inactive)
CN(C)c1ccc(Nc2c3c4c(cccc4n(C)c2=O)C(=O)c2ccccc2-3)cc1	681	75.9% (active)

Structure (SMILES)	cell count [cells]	inhibition
COc1cccc(NC(=O)CN(C)C(=O)c2ccccc2CCc2ccccc2)c1	836	-9.7% (inactive)
Cn1nccc1C(=O)NC1CCCc2c1cnn2-c1ccccc1F (stereo not given)	545	-55.5% (inactive)
O=C(c1ccc(OC2CCN(C/C=C/c3ccc(F)cc3)CC2)cc1)N1CCCCC1	815	2% (inactive)
Cc1cc(C(C)(C)C)n2nc(C)c(-c3ccccc3)c2n1	401	2% (inactive)
CCCN(CCC)c1ccc(C(O)c2nnc(-c3ccccc3)o2)cc1 (stereo not given)	691	69.3% (active)
CN(CC1CCCO1)S(=O)(=O)c1ccc(C(=O)Nc2ccc([N+](=O)[O-])cc2)cc1 (stereo not given)	854	0.6% (inactive)
O=C(Cn1cnc2cc([N+](=O)[O-])ccc2c1=O)NC(=O)NCc1ccccc1	618	-1% (inactive)
CC(C)c1nc(SCC(=O)Nc2cccc(C(=O)O)c2)c2c3c(sc2n1)CCCC3	835	-26% (inactive)
COc1ccccc1CCNS(=O)(=O)c1cc2c3c(c1)C(C)C(=O)N3CCC2 (stereo not given)	707	-4% (inactive)
CCc1ccc2nc(N(CCCN(C)C)C(=O)c3ccc4c(c3)OCCO4)sc2c1	802	0% (inactive)
COc1ccc(C(=O)NC2CC(C)(C)Cc3c2cnn3-c2ccccc2C)o1 (stereo not given)	621	-21% (inactive)
COc1ccc(/C=C(/NC(=O)c2ccco2)C(=O)Nc2ccc(C(C)=O)cc2)cc1	829	8.8% (inactive)
Cc1c(C(=O)NCc2ccccc2)cnn1-c1ccccc1	684	56.3% (active)
C(=N/Nc1cc(N2CCOCC2)nc(N2CCOCC2)n1)/c1ccccc1	583	120% (active)
COc1cccc(C(=O)N/N=C(\C)c2cccc(NC(=O)c3ccc(F)cc3)c2)c1OC	678	-6.8% (inactive)
O=C(NCC(=O)N1CCN(c2ccccc2O)CC1)c1ccc2ccccc2c1	679	-1.6% (inactive)
COc1ccc(Oc2cn[nH]c2-c2ccc(OC)cc2O)cc1	836	-10.9% (inactive)
COc1cc2ccccc2cc1C(=O)Nc1ccc(N2CCOCC2)cc1	835	-4.2% (inactive)
CCC(C(=O)NCc1ccc(OC)cc1)n1nc(C)n2c(cc3occc32)c1=O (stereo not given)	780	-2.7% (inactive)
COc1ccc(/C=N/NC(=O)c2ccccc2)cc1OS(=O)(=O)c1ccccc1	657	-6% (inactive)
CCCc1ccc(-c2csc(NC(=O)Cc3cccs3)n2)cc1	774	71% (active)
O=C(N/C(=C\c1ccc([N+](=O)[O-])cc1)C(=O)N1CCOCC1)c1cccc(Br)c1	652	-42.9% (inactive)
CCCSc1nc2sc3c(c2c(=O)n1-c1ccc(OC)cc1)CCN(C)C3	816	11.2% (inactive)
CCCCNC(=O)c1cn(CC)c2cc(N3CCN(C(=O)c4ccco4)CC3)c(F)cc2c1=O	705	-15.8% (inactive)
CC1(C)CC(=O)C(N=Nc2c(F)cccc2F)=C(O)C1	713	8.6% (inactive)
COc1ccc(OC)c(CNC(=O)CCc2nc(-c3cccs3)no2)c1	746	-2% (inactive)
